ChEMBL document CHEMBL2375313, “Synthesis, in vitro antitumor evaluation and DNA-binding study of novel tetrahydroquinolines and some derived tricyclic and tetracyclic ring systems” (Eur J Med Chem, 2013)

Legend:
Format in all cases: functional
MCF7 = assay: Cytotoxicity against human MCF7 cells assessed as growth inhibition at 10 uM after 48 hrs by sulphorhodamine B assay; settings: MCF7, 48 h, read-out: GI
How it was run: (§1)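 NCI-60 one-dose screen per the NCI Drug Evaluation Branch protocol. Cells given a single 10 µM concentration with 48 h continuous exposure. Growth estimated by sulphorhodamine B protein assay. Result expressed as percentage growth inhibition relative to untreated growth.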

A498 = assay: Cytotoxicity against human A498 cells assessed as growth inhibition at 10 uM after 48 hrs by sulphorhodamine B assay; settings: A498, 48 h, read-out: GI; how it was run: as §1
Hs-578T = assay: Cytotoxicity against human Hs578T cells assessed as growth inhibition at 10 uM after 48 hrs by sulphorhodamine B assay; settings: read-out: GI; how it was run: as §1
NCI/ADR-RES = assay: Cytotoxicity against human NCI/ADR-RES cells assessed as growth inhibition at 10 uM after 48 hrs by sulphorhodamine B assay; settings: read-out: GI; how it was run: as §1
NCI-H522 = assay: Cytotoxicity against human NCI-H522 cells assessed as growth inhibition at 10 uM after 48 hrs by sulphorhodamine B assay; settings: NCI-H522, 48 h, read-out: GI; how it was run: as §1
PC-3 = assay: Cytotoxicity against human PC3 cells assessed as growth inhibition at 10 uM after 48 hrs by sulphorhodamine B assay; settings: PC-3, 48 h, read-out: GI; how it was run: as §1
HOP-92 = assay: Cytotoxicity against human HOP92 cells assessed as growth inhibition at 10 uM after 48 hrs by sulphorhodamine B assay; settings: HOP-92, 48 h, read-out: GI; how it was run: as §1
OVCAR-5 = assay: Cytotoxicity against human OVCAR5 cells assessed as growth inhibition at 10 uM after 48 hrs by sulphorhodamine B assay; settings: OVCAR-5, 48 h, read-out: GI; how it was run: as §1
UACC-62 = assay: Cytotoxicity against human UACC62 cells assessed as growth inhibition at 10 uM after 48 hrs by sulphorhodamine B assay; settings: UACC-62, 48 h, read-out: GI; how it was run: as §1
IGROV-1 = assay: Cytotoxicity against human IGROV1 cells assessed as growth inhibition at 10 uM after 48 hrs by sulphorhodamine B assay; settings: IGROV-1, 48 h, read-out: GI; how it was run: as §1
SK-MEL-5 = assay: Cytotoxicity against human SK-MEL-5 cells assessed as growth inhibition at 10 uM after 48 hrs by sulphorhodamine B assay; settings: SK-MEL-5, 48 h, read-out: GI; how it was run: as §1
[1] = Cytotoxicity against human EKVX cells assessed as growth inhibition at 10 uM after 48 hrs by sulphorhodamine B assay; settings: read-out: GI; how it was run: as §1
SK-OV-3 = assay: Cytotoxicity against human SKOV3 cells assessed as growth inhibition at 10 uM after 48 hrs by sulphorhodamine B assay; settings: SK-OV-3, 48 h, read-out: GI; how it was run: as §1
CAKI-1 = assay: Cytotoxicity against human Caki1 cells assessed as growth inhibition at 10 uM after 48 hrs by sulphorhodamine B assay; settings: CAKI-1, 48 h, read-out: GI; how it was run: as §1
MDA-MB-435 = assay: Cytotoxicity against human MDA-MB-435 cells assessed as growth inhibition at 10 uM after 48 hrs by sulphorhodamine B assay; settings: MDA-MB-435, 48 h, read-out: GI; how it was run: as §1
MOLT-4 = assay: Cytotoxicity against human MOLT4 cells assessed as growth inhibition at 10 uM after 48 hrs by sulphorhodamine B assay; settings: MOLT-4, 48 h, read-out: GI; how it was run: as §1
HT-29 = assay: Cytotoxicity against human HT-29 cells assessed as growth inhibition at 10 uM after 48 hrs by sulphorhodamine B assay; settings: HT-29, 48 h, read-out: GI; how it was run: as §1
HCT-15 = assay: Cytotoxicity against human HCT15 cells assessed as growth inhibition at 10 uM after 48 hrs by sulphorhodamine B assay; settings: HCT-15, 48 h, read-out: GI; how it was run: as §1
UO-31 = assay: Cytotoxicity against human UO31 cells assessed as growth inhibition at 10 uM after 48 hrs by sulphorhodamine B assay; settings: UO-31, 48 h, read-out: GI; how it was run: as §1
DU-145 = assay: Cytotoxicity against human DU145 cells assessed as growth inhibition at 10 uM after 48 hrs by sulphorhodamine B assay; settings: DU-145, 48 h, read-out: GI; how it was run: as §1
T47D = assay: Cytotoxicity against human T47D cells assessed as growth inhibition at 10 uM after 48 hrs by sulphorhodamine B assay; settings: read-out: GI; how it was run: as §1
RXF 393 = assay: Cytotoxicity against human RXF393 cells assessed as growth inhibition at 10 uM after 48 hrs by sulphorhodamine B assay; settings: RXF 393, 48 h, read-out: GI; how it was run: as §1
ACHN = assay: Cytotoxicity against human ACHN cells assessed as growth inhibition at 10 uM after 48 hrs by sulphorhodamine B assay; settings: read-out: GI; how it was run: as §1
RPMI-8226 = assay: Cytotoxicity against human RPMI8226 cells assessed as growth inhibition at 10 uM after 48 hrs by sulphorhodamine B assay; settings: RPMI-8226, 48 h, read-out: GI; how it was run: as §1
K562 = assay: Cytotoxicity against human K562 cells assessed as growth inhibition at 10 uM after 48 hrs by sulphorhodamine B assay; settings: K562, 48 h, read-out: GI; how it was run: as §1
M14 = assay: Cytotoxicity against human M14 cells assessed as growth inhibition at 10 uM after 48 hrs by sulphorhodamine B assay; settings: M14, 48 h, read-out: GI; how it was run: as §1
HCT-116 = assay: Cytotoxicity against human HCT116 cells assessed as growth inhibition at 10 uM after 48 hrs by sulphorhodamine B assay; settings: HCT-116, 48 h, read-out: GI; how it was run: as §1
OVCAR-4 = assay: Cytotoxicity against human OVCAR4 cells assessed as growth inhibition at 10 uM after 48 hrs by sulphorhodamine B assay; settings: OVCAR-4, 48 h, read-out: GI; how it was run: as §1
MDA-MB-468 = assay: Cytotoxicity against human MDA-MB-468 cells assessed as growth inhibition at 10 uM after 48 hrs by sulphorhodamine B assay; settings: MDA-MB-468, 48 h, read-out: GI; how it was run: as §1
SF-268 = assay: Cytotoxicity against human SF268 cells assessed as growth inhibition at 10 uM after 48 hrs by sulphorhodamine B assay; settings: SF-268, 48 h, read-out: GI; how it was run: as §1
SNB-19 = assay: Cytotoxicity against human SNB19 cells assessed as growth inhibition at 10 uM after 48 hrs by sulphorhodamine B assay; settings: SNB-19, 48 h, read-out: GI; how it was run: as §1
A549 = assay: Cytotoxicity against human A549 cells assessed as growth inhibition at 10 uM after 48 hrs by sulphorhodamine B assay; settings: A549, 48 h, read-out: GI; how it was run: as §1
SNB-75 = assay: Cytotoxicity against human SNB75 cells assessed as growth inhibition at 10 uM after 48 hrs by sulphorhodamine B assay; settings: SNB-75, 48 h, read-out: GI; how it was run: as §1
NCI-H23 = assay: Cytotoxicity against human NCI-H23 cells assessed as growth inhibition at 10 uM after 48 hrs by sulphorhodamine B assay; settings: NCI-H23, 48 h, read-out: GI; how it was run: as §1
SR = assay: Cytotoxicity against human SR cells assessed as growth inhibition at 10 uM after 48 hrs by sulphorhodamine B assay; settings: read-out: GI; how it was run: as §1
CCRF-CEM = assay: Cytotoxicity against human CCRF-CEM cells assessed as growth inhibition at 10 uM after 48 hrs by sulphorhodamine B assay; settings: read-out: GI; how it was run: as §1
LOX IMVI = assay: Cytotoxicity against human LOXIMVI cells assessed as growth inhibition at 10 uM after 48 hrs by sulphorhodamine B assay; settings: read-out: GI; how it was run: as §1
U-251 = assay: Cytotoxicity against human U251 cells assessed as growth inhibition at 10 uM after 48 hrs by sulphorhodamine B assay; settings: U-251, 48 h, read-out: GI; how it was run: as §1
SF-295 = assay: Cytotoxicity against human SF295 cells assessed as growth inhibition at 10 uM after 48 hrs by sulphorhodamine B assay; settings: SF-295, 48 h, read-out: GI; how it was run: as §1
HL-60(TB) = assay: Cytotoxicity against human HL-60(TB) cells assessed as growth inhibition at 10 uM after 48 hrs by sulphorhodamine B assay; settings: HL-60, 48 h, read-out: GI
How it was run: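 NCI-60 one-dose primary screen run to the Drug Evaluation Branch protocol. Cells are exposed to a single 10 µM concentration for 48 h continuously, and growth is read by SRB protein assay. Data are reported as percent growth of treated cells, expressed as % growth inhibition.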

SK-MEL-2 = assay: Cytotoxicity against human SK-MEL-2 cells assessed as growth inhibition at 10 uM after 48 hrs by sulphorhodamine B assay; settings: SK-MEL-2, 48 h, read-out: GI; how it was run: as §1

In the case of COc1ccc(-c2c3c(nc4nc[nH]c(=O)c24)C(C)CCC3)cc1 (stereo unspecified), the inhibition of growth at 10 µM (MCF7) is reported as less than 10%, the inhibition of growth at 10 µM (A498) is reported as less than 10% and the inhibition of growth at 10 µM (Hs-578T) is reported as less than 10%. For the same molecule, the inhibition of growth at 10 µM (NCI/ADR-RES) was 20%, the inhibition of growth at 10 µM (NCI-H522) was 20.8% and the inhibition of growth at 10 µM (PC-3) was less than 10%. It also gave an inhibition of growth at 10 µM (HOP-92) of less than 10%, an inhibition of growth at 10 µM (OVCAR-5) of less than 10% and an inhibition of growth at 10 µM (UACC-62) of less than 10%. For the same molecule, the inhibition of growth at 10 µM (IGROV-1) was less than 10%, the inhibition of growth at 10 µM (SK-MEL-5) was less than 10% and the inhibition of growth at 10 µM [1] was less than 10%. The inhibition of growth at 10 µM (SK-OV-3) was less than 10%, the inhibition of growth at 10 µM (CAKI-1) was less than 10% and the inhibition of growth at 10 µM (MDA-MB-435) was less than 10%. For the same molecule, the inhibition of growth at 10 µM (MOLT-4) was less than 10%, the inhibition of growth at 10 µM (HT-29) was less than 10% and the inhibition of growth at 10 µM (HCT-15) was 13.7%. The inhibition of growth at 10 µM (UO-31) was less than 10%, the inhibition of growth at 10 µM (DU-145) was less than 10% and the inhibition of growth at 10 µM (T47D) was less than 10%. It also gave an inhibition of growth at 10 µM (RXF 393) of less than 10%, an inhibition of growth at 10 µM (ACHN) of less than 10% and an inhibition of growth at 10 µM (RPMI-8226) of less than 10%. It also gave an inhibition of growth at 10 µM (K562) of less than 10%, an inhibition of growth at 10 µM (M14) of less than 10% and an inhibition of growth at 10 µM (HCT-116) of less than 10%. For the same molecule, the inhibition of growth at 10 µM (OVCAR-4) was less than 10%, the inhibition of growth at 10 µM (MDA-MB-468) was 21.5% and the inhibition of growth at 10 µM (SF-268) was less than 10%. It also gave an inhibition of growth at 10 µM (SNB-19) of less than 10%, an inhibition of growth at 10 µM (A549) of less than 10% and an inhibition of growth at 10 µM (SNB-75) of 34.3%. It also gave an inhibition of growth at 10 µM (NCI-H23) of 13.8%, an inhibition of growth at 10 µM (SR) of less than 10% and an inhibition of growth at 10 µM (CCRF-CEM) of less than 10%. For the same molecule, the inhibition of growth at 10 µM (LOX IMVI) was less than 10%, the inhibition of growth at 10 µM (U-251) was 19% and the inhibition of growth at 10 µM (SF-295) was less than 10%. It also gave an inhibition of growth at 10 µM (HL-60(TB)) of less than 10% and an inhibition of growth at 10 µM (SK-MEL-2) of less than 10%.
